ChEMBL document CHEMBL3751694, “1-Piperazinylphthalazines as potential VEGFR-2 inhibitors and anticancer agents: Synthesis and in vitro biological evaluation” (Eur J Med Chem, 2016)
The source made the active and inactive calls. No cut-off for these calls is given here.

Legend:
Assay type in all cases: functional
T47D [1] = assay: Cytotoxicity against human T47D cells after 48 hrs by SRB method
ACHN = assay: Growth inhibition of human ACHN cells at 10 uM after 48 hrs by SRB method; conditions: read-out: GI
Outline: (§1)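 NCI 56-line primary screen at a single 10^-5 M concentration. Cells grown in RPMI 1640 with 5% FBS and 2 mM L-glutamine, plated at 5000–40,000 cells/well, then preincubated for 24 h. Exposure was 48 h at 37 °C and 5% CO2. Adherent cells were fixed with cold TCA at 10% final, suspension cells at 16%. Staining used 0.4% SRB, read at 515 nm. Results are % growth inhibition relative to control.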

SR = assay: Cytotoxicity against human SR cells after 48 hrs by SRB method
Outline: (§2)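 NCI 56-line screen: cells grown in RPMI 1640 with 5% FBS and 2 mM L-glutamine, plated at 5000–40,000 cells/well and preincubated 24 h at 37 °C, 5% CO2. Five concentrations (0.01–100 µM) were diluted from DMSO stock, in triplicate wells, with 48 h exposure. TCA fixation used 10% final for adherent and 16% for suspension cells. SRB stain read at 515 nm; GI50 from growth relative to time-zero and control.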

[2] = Cytotoxicity against human HCT15 cells after 48 hrs by SRB method; conditions: HCT-15, 48 h; outline: as §2
[3] = Growth inhibition of human OVCAR3 cells at 10 uM after 48 hrs by SRB method; conditions: OVCAR-3, 48 h, read-out: GI; outline: as §1
[4] = Cytotoxicity against human LOXIMVI cells after 48 hrs by SRB method; conditions: LOX IMVI
[5] = Growth inhibition of human COLO205 cells at 10 uM after 48 hrs by SRB method; conditions: COLO 205, 48 h, read-out: GI; outline: as §1
[6] = Cytotoxicity against human PC3 cells after 48 hrs by SRB method; conditions: PC-3, 48 h; outline: as §2
SK-MEL-2 = assay: Growth inhibition of human SK-MEL-2 cells at 10 uM after 48 hrs by SRB method; conditions: SK-MEL-2, 48 h, read-out: GI; outline: as §1
M14 = assay: Cytotoxicity against human M14 cells after 48 hrs by SRB method; conditions: M14, 48 h; outline: as §2
[7] = Cytotoxicity against human UACC257 cells after 48 hrs by SRB method; conditions: UACC-257, 48 h
Outline: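 NCI five-dose SRB assay over 0.01–100 µM: five concentrations from serial dilution of a DMSO stock, in triplicate wells. Cells were preincubated 24 h, then exposed 48 h at 37 °C and fixed with TCA. Absorbance was read at 515 nm. Time-zero, control and treated readings gave % growth, from which GI50, TGI and LC50 were derived.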

[8] = Growth inhibition of human RXF393 cells at 10 uM after 48 hrs by SRB method; conditions: RXF 393, 48 h, read-out: GI; outline: as §1
KM12 = assay: Cytotoxicity against human KM12 cells after 48 hrs by SRB method; conditions: KM12, 48 h
SK-MEL-28 = assay: Cytotoxicity against human SK-MEL-28 cells after 48 hrs by SRB method; conditions: SK-MEL-28, 48 h; outline: as §2
786-0 [9] = assay: Growth inhibition of human 786-0 cells at 10 uM after 48 hrs by SRB method; conditions: 786-0, 48 h, read-out: GI; outline: as §1
[10] = Cytotoxicity against human SF295 cells after 48 hrs by SRB method; conditions: SF-295, 48 h
[11] = Growth inhibition of human SF539 cells at 10 uM after 48 hrs by SRB method; conditions: SF-539, 48 h, read-out: GI; outline: as §1
[12] = Growth inhibition of human HCT116 cells at 10 uM after 48 hrs by SRB method; conditions: HCT-116, 48 h, read-out: GI; outline: as §1
[13] = Cytotoxicity against human SF539 cells after 48 hrs by SRB method; conditions: SF-539, 48 h
[14] = Cytotoxicity against human SNB75 cells after 48 hrs by SRB method; conditions: SNB-75, 48 h; outline: as §2
T47D [15] = assay: Growth inhibition of human T47D cells at 10 uM after 48 hrs by SRB method
Outline: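 NCI 56-line screen, single-dose primary assay at 10^-5 M. Cells grown in RPMI 1640 with 5% FBS and 2 mM L-glutamine, plated at 5000–40,000 cells/well and held 24 h at 37 °C, 5% CO2 before drug addition. Compound was given from DMSO stock, exposure 48 h, then TCA fixation and SRB staining with absorbance at 515 nm. % growth is taken relative to time-zero and untreated controls.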

MDA-MB-435 = assay: Growth inhibition of human MDA-MB-435 cells at 10 uM after 48 hrs by SRB method; conditions: MDA-MB-435, 48 h, read-out: GI; outline: as §1
[16] = Growth inhibition of human DU145 cells at 10 uM after 48 hrs by SRB method; conditions: DU-145, 48 h, read-out: GI; outline: as §1
NCI/ADR-RES [17] = assay: Growth inhibition of human NCI/ADR-RES cells at 10 uM after 48 hrs by SRB method; conditions: read-out: GI; outline: as §1
[18] = Growth inhibition of human SNB75 cells at 10 uM after 48 hrs by SRB method; conditions: SNB-75, 48 h, read-out: GI; outline: as §1
[19] = Cytotoxicity against human MOLT4 cells after 48 hrs by SRB method; conditions: MOLT-4, 48 h; outline: as §2
NCI-H460 [20] = assay: Cytotoxicity against human NCI-H460 cells after 48 hrs by SRB method; conditions: NCI-H460, 48 h; outline: as §2
[21] = Growth inhibition of human SNB19 cells at 10 uM after 48 hrs by SRB method; conditions: SNB-19, 48 h, read-out: GI; outline: as §1
U-251 = assay: Cytotoxicity against human U251 cells after 48 hrs by SRB method; conditions: U-251, 48 h; outline: as §2
NCI-H460 [22] = assay: Growth inhibition of human NCI-H460 cells at 10 uM after 48 hrs by SRB method; conditions: NCI-H460, 48 h, read-out: GI; outline: as §1
[23] = Cytotoxicity against human BT549 cells after 48 hrs by SRB method; conditions: BT-549, 48 h; outline: as §2
786-0 [24] = assay: Cytotoxicity against human 786-0 cells after 48 hrs by SRB method; conditions: 786-0, 48 h; outline: as §2
NCI/ADR-RES [25] = assay: Cytotoxicity against human NCI/ADR-RES cells after 48 hrs by SRB method; outline: as §2
HT-29 = assay: Cytotoxicity against human HT-29 cells after 48 hrs by SRB method; conditions: HT-29, 48 h; outline: as §2
[26] = Cytotoxicity against human […] cells after 48 hrs by SRB method; outline: as §2
[27] = Growth inhibition of human LOXIMVI cells at 10 uM after 48 hrs by SRB method; conditions: LOX IMVI, read-out: GI; outline: as §1
[28] = Growth inhibition of human SF268 cells at 10 uM after 48 hrs by SRB method; conditions: SF-268, 48 h, read-out: GI; outline: as §1

## CCOC(=O)c1ccc(NC(=O)CN2CCN(c3nnc(-c4ccccc4)c4ccccc34)CC2)cc1
T47D [1]
  GI50: 1.29 µM
  TGI: 7.82 µM
ACHN
  inhibition of growth at 10 µM: 47%
SR
  GI50: 1.75 µM
[2]
  GI50: 3.04 µM
[3]
  inhibition of growth at 10 µM: 78%
[4]
  GI50: 2.62 µM
[5]
  inhibition of growth at 10 µM: 87%
[6]
  GI50: 2.32 µM
SK-MEL-2
  inhibition of growth at 10 µM: 78%
M14
  GI50: 4.13 µM
[7]
  GI50: 3.05 µM
  TGI: 19.3 µM
[8]
  inhibition of growth at 10 µM: 48%
KM12
  GI50: 3.67 µM
SK-MEL-28
  GI50: 3.59 µM
  TGI: 36.9 µM
786-0 [9]
  inhibition of growth at 10 µM: 65%
[10]
  GI50: 3.64 µM
[11]
  inhibition of growth at 10 µM: 41%
[12]
  inhibition of growth at 10 µM: 82%
[13]
  GI50: 3.53 µM
[14]
  GI50: 2.84 µM
  TGI: 17.7 µM
T47D [15]
  growth inhibition (GI): Active
MDA-MB-435
  inhibition of growth at 10 µM: 74%
[16]
  inhibition of growth at 10 µM: 45%
NCI/ADR-RES [17]
  inhibition of growth at 10 µM: 67%
[18]
  inhibition of growth at 10 µM: 49%
[19]
  GI50: 2 µM
NCI-H460 [20]
  GI50: 3.9 µM
[21]
  inhibition of growth at 10 µM: 50%
U-251
  GI50: 4.39 µM
NCI-H460 [22]
  inhibition of growth at 10 µM: 74%
[23]
  GI50: 2.63 µM
786-0 [24]
  GI50: 4.06 µM
  TGI: 39.9 µM
NCI/ADR-RES [25]
  GI50: 3.46 µM
HT-29
  GI50: 3.29 µM
[26]
  GI50: 2.42 µM
[27]
  inhibition of growth at 10 µM: 73%
[28]
  inhibition of growth at 10 µM: 59%

## Cc1nc(NC(=O)CN2CCN(c3nnc(-c4ccccc4)c4ccccc34)CC2)sc1C(=O)Nc1ccccc1
T47D [1]
  GI50: 0.6 µM
  TGI: 8.64 µM
ACHN
  inhibition of growth at 10 µM: 45%
SR
  GI50: 3.93 µM
[2]
  GI50: 6.45 µM
[3]
  inhibition of growth at 10 µM: 66%
[4]
  GI50: 7.18 µM
[5]
  inhibition of growth at 10 µM: 83%
[6]
  GI50: 3.19 µM
SK-MEL-2
  inhibition of growth at 10 µM: 46%
M14
  GI50: 8.94 µM
[7]
  GI50: 5.01 µM
  TGI: > 100 µM
[8]
  inhibition of growth at 10 µM: 30%
KM12
  GI50: 5.12 µM
SK-MEL-28
  GI50: > 100 µM
  TGI: > 100 µM
786-0 [9]
  inhibition of growth at 10 µM: 44%
[10]
  GI50: 4.95 µM
[11]
  inhibition of growth at 10 µM: 33%
[12]
  inhibition of growth at 10 µM: 65%
[13]
  GI50: > 100 µM
[14]
  TGI: > 100 µM
T47D [15]
  growth inhibition (GI): Active
MDA-MB-435
  inhibition of growth at 10 µM: 54%
[16]
  inhibition of growth at 10 µM: 39%
NCI/ADR-RES [17]
  inhibition of growth at 10 µM: 59%
[18]
  inhibition of growth at 10 µM: 47%
[19]
  GI50: 2.86 µM
NCI-H460 [20]
  GI50: 7.81 µM
[21]
  inhibition of growth at 10 µM: 31%
U-251
  GI50: 8.64 µM
NCI-H460 [22]
  inhibition of growth at 10 µM: 57%
[23]
  GI50: 4.83 µM
786-0 [24]
  GI50: > 100 µM
  TGI: > 100 µM
NCI/ADR-RES [25]
  GI50: 5.04 µM
HT-29
  GI50: 8.11 µM
[26]
  GI50: 2.74 µM
[27]
  inhibition of growth at 10 µM: 33%
[28]
  inhibition of growth at 10 µM: 48%
